Bioassay records as filed in PubChem.
Many of the other results were omitted from the sample, so hits are more common in it than they were.
NALP3 yeast inh – blocks the NALP3 inflammasome reconstituted in yeast. AID 2825. Yeast reconstituted NLRP3/ASC/caspase-1, beta-gal luminescence, 24 h. hit rate 0.39% among 330,000. inhibition, % at 10 µM;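 active = inhibition of 50% or more; inactive = inhibition below 50%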;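 note: plate controls were induced DMSO wells for no effect and uninduced yeast grown without galactose for full effect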
Calb FLC – C. albicans growth modulation with fluconazole. C. albicans CaCi-2 + fluconazole, Alamar Blue growth, 48 h. growth inhibition, % (no concentration beside the values). hit rate 0.57% among 300,000. AID 1979;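 active = growth inhibition above about 58% in most replicates, limit read from the data, passing the limit was not always enough; inconclusive = exactly half the replicates above a set limit; inactive = most replicates below a set limit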;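 note: all wells also contain fluconazole at 8 µg/ml as a sub-toxic cotreatment; 0% = median of DMSO wells and 100% = median of geldanamycin control wells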
L major viab – inhibitors of Leishmania major promastigote growth; Leishmania major promastigotes, resazurin fluorescence viability; inhibition, % at 10 µM; hit rate 9% among 200,000; AID 1063;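 note: promastigotes grown with compound for 44 hours at 28 °C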
PolyA inhibitor – yeast polyadenylation inhibition; S. cerevisiae SKY197-pL101 polyadenylation reporter, beta-gal luminescence; efflux-impaired pdr1/pdr3 knockout yeast; score 100 = 6 SD above DMSO; activity score, % at 12 µM; hit rate 0.02% among 300,000; AID 1875;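 active = lowest replicate activity score at least 50, where 100 means six control SD above control mean; inconclusive = lowest score under 50 but half or more replicates reach 50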;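 note: yeast exposed to compound for 9 h at 30 °C; higher score means more reporter readthrough which indicates perturbed polyadenylation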
T cruzi inh – T. cruzi replication inhibition; T. cruzi beta-gal in NIH3T3, luminescence, 90 h; inhibition, % (concentration not given with the values); hit rate 1.4% among 300,000; AID 1885;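 active = mean inhibition across valid replicates above about 55%, limit read from the data; inconclusive = mean below that limit but half or more replicates reach it; inactive = mean below it, under half of replicates reach it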;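 note: signal also drops with host cell toxicity which is not excluded here; 0% = plate median of DMSO wells and 100% = zero luminescence signal; higher percent means less beta-gal luminescence so fewer parasites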
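compound dosing = single 50 nL compound addition per well in DMSO | material = NIH/3T3 host cells with β-galactosidase reporter T. cruzi | input = 5,000 host fibroblasts per well | timing = ≥90 h infection period, 3 h prior cell attachment | read-out basis = percent inhibition of parasite-derived β-gal signal | detection = GalScreen β-gal luminescence, detergent lysis, 60 min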
NALP1 inh – blocks the NALP1 inflammasome reconstituted in yeast. AID 2071. inhibition, % at 10 µM. S. cerevisiae NALP1/ASC/caspase-1 growth, X-gal OD620, 72 h. hit rate 0.61% among 280,000; in the data active = inhibition mostly above about 24%, no sharp cut-off; inactive = mostly below about 32%
NALP3 yeast conf – confirmation of NALP3 inhibitors in yeast; yeast expressing human NALP3, luminescence; shares compounds with NALP3 yeast inh; hit rate 81% among 1,300; inhibition, % at 10 µM; in the data active = inhibition above about 48%
Casp1-ASC yeast – counter-screen for NALP3 inhibitors: yeast caspase-1-ASC; shares compounds with NALP3 yeast inh; yeast expressing Caspase-1-ASC, luminescence counter screen; inhibition, % at 10 µM; hit rate 66% among 1,000
NALP3 yeast rt – confirmation retest of NALP3 inhibitors in yeast | shares compounds with NALP3 yeast inh | yeast expressing human NALP3, luminescence read-out | hit rate 53% among 1,000 | inhibition, % at 10 µM
Numbers without * were called inactive; u = inconclusive; x = no result shown. Cut-off read from the data, not from the text of the source, unless noted: active = inhibition above about 50%; inactive = the rest.

SMILES | NALP3 yeast inh | Calb FLC | L major viab | PolyA inhibitor | T cruzi inh | NALP1 inh | NALP3 yeast conf | Casp1-ASC yeast | NALP3 yeast rt
Cc1ccc(NN2C(=O)C=C(c3ccccc3)C2=O)cc1 | 83* | -46 | 7 | -102 | 12 | -25 | 72* | 96* | 62*
CCN(CC)CCOC(=O)c1ccc(NC(=O)c2ccc(Cl)c(S(=O)(=O)N3CCCCCC3)c2)cc1 | 11 | 25 | -3 | 0 | 3 | 9 | x | x | x
CCn1c(COc2ccc(C)cc2)nnc1SCc1ccc(C#N)cc1 | 61* | 0 | 29 | -7 | -8 | 15 | 71* | 54* | 39
COc1cccc(NC(=O)CN2C(=O)NC(C)(c3ccc(C)cc3)C2=O)c1 (stereo unspecified) | -1 | 1 | x | -6 | -6 | 5 | x | x | x
CCCCCCCCCn1c2c(c(=N)c3c1CCC3)CCC2 | 59* | 36 | 100* | 5 | 48 | 27* | 65* | 23 | 55*
O=C(Nc1cccc(Cl)c1)c1cc(-c2ccco2)on1 | 59* | -26 | x | -12 | -18 | 19 | 74* | 63* | 48
CC(C)CN1CCN(Cc2ccc(Oc3ncccn3)cc2)CC1CCO (stereo unspecified) | 1 | 0 | x | 6 | -10 | x | x | x | x
CCOC(=O)c1c(NC(=O)CC)sc2c1CCN(Cc1ccccc1)C2 | -1 | -4 | x | u | 44 | 2 | x | x | x
CCSc1nc(O)c(Cc2ccccc2)c(=O)[nH]1 | -4 | -8 | -9 | u | -5 | 11 | x | x | x
O=C(Cc1cccs1)Nc1nc(-c2ccc(F)c(F)c2)cs1 | 18 | 7 | x | -33 | 23 | -10 | x | x | x
O=C(Nc1cccc(Cl)c1)c1ccccc1 | 83* | x | x | x | x | x | 93* | 91* | 83*
O=C(NC(=S)Nc1ccccc1Br)C1CCCCC1 | 53* | x | x | x | x | x | 47 | 59* | 34
CCOC(=O)C1(Cc2ccc(Cl)cc2)CCN(C(=O)c2cnc(C)cn2)CC1 | 4 | -2 | x | 6 | -9 | x | x | x | x
CC1CCc2c(C(=O)NCCN3CCOCC3)csc2C1 (stereo unspecified) | 20 | 31 | 17 | 2 | 4 | -20 | x | x | x
CC(C)(C)n1nc(-c2ccc(F)cc2)c2c(N)ncnc21 | 93* | 64 | -5 | 7 | 57* | 92* | 93* | 96* | 92*
CC(C)(C)c1ccc(-c2conc2N)cc1 | 59* | -11 | 32 | -12 | x | -76 | 69* | 66* | 48
CC1Cc2nc(SCC(=O)OCc3ccccc3)n(C)c(=O)c2S1 (stereo unspecified) | 59* | -3 | 18 | -6 | -5 | x | 70* | 43 | 39
CC(C(=O)c1ccccc1)[n+]1cccc(C(N)=O)c1 (stereo unspecified) | 6 | 3 | x | -3 | -8 | 2 | x | x | x
CCc1ccccc1NC(=O)NC1CCCCC1 | 10 | -4 | 5 | -8 | 3 | 5 | x | x | x
Cc1ccc(Sc2ccc(NC(=O)CCl)cc2)c(C)c1 | 58* | -44 | 97* | -59 | 44 | 37 | 69* | 78* | 58*
COc1ccc2c(=O)c(-c3nc(C)cs3)coc2c1 | 77* | -1 | -1 | -6 | -18 | x | 54* | 68* | 66*
N#Cc1nc(COc2ccccc2)oc1N1CCCCCC1 | 52* | -13 | 5 | -6 | 3 | -13 | 71* | 50 | 37
CC(=O)c1cc2ccc(O)cc2oc1=O | -5 | 1 | x | -4 | 3 | -44 | x | x | x
Cc1ccc(-c2n[nH]c(=S)nc2-c2ccc(C)cc2)cc1 | x | 8 | x | 0 | 14 | -1 | x | x | x
COc1cc(CNCCc2ccccc2)ccc1OCc1ccc(Cl)nc1 | 50* | 2 | 100* | 7 | 51 | 19 | 42 | 46 | 51*
SMILES | NALP3 yeast inh | Calb FLC | L major viab | PolyA inhibitor | T cruzi inh | NALP1 inh | NALP3 yeast conf | Casp1-ASC yeast | NALP3 yeast rt
O=C(Oc1coc(CSc2ncccn2)cc1=O)c1cccc([N+](=O)[O-])c1 | 1 | -5 | -7 | -8 | 1 | 13 | x | x | x
CN1N=C(C(=O)N2CCCC(N3CCN(c4ccc(F)cc4)CC3)C2)CCC1=O (stereo unspecified) | 12 | 0 | x | -27 | -5 | -1 | x | x | x
CCC(NC(=O)CSc1nnnn1C1CC1)c1ccc(Br)cc1 (stereo unspecified) | 11 | x | x | x | x | x | x | x | x
Cc1ccc2nc(NC(=O)Cn3nc(C)c([N+](=O)[O-])c3C)sc2c1 | 50 | 3 | 69* | 32 | 3 | 26 | -2 | x | x
COc1cccc(NC(=O)c2ccc(OC(F)(F)F)cc2)c1 | 50* | -6 | x | 1 | -22 | x | 63* | 41 | 19
CC(C)(O)c1cc2ccc(C#Cc3ccsc3)cc2c(=O)o1 | 65* | x | x | x | x | x | 51* | 67* | 58*
CCCNC(=O)CSc1nc(COc2ccccc2)nc2ccccc12 | 42 | -1 | -3 | 3 | -4 | -2 | x | x | x
CCN(CC)C(C(=O)NC1CCCCC1)c1ccc(C)cc1 (stereo unspecified) | 7 | -5 | 13 | 4 | -12 | -1 | x | x | x
NCCc1nnc(SCc2ccc(F)cc2)o1 | 59* | 4 | -1 | -14 | -17 | 7 | 74* | 58* | 61*
CC(C)n1nc(CC(=O)O)c2ccccc2c1=O | 10 | -15 | -9 | 7 | 2 | -2 | x | x | x
CCOc1ccc(C(=O)c2cc([N+](=O)[O-])ccc2Cl)cc1 | 67* | 6 | 42 | -14 | 5 | 8 | 67* | 72* | 69*
O=C(N/N=C/c1cn(-c2ccccc2)nc1-c1cc2ccccc2o1)c1ccncc1 | 44 | -3 | 43 | 20 | 2 | 28 | x | x | x
CCOC(=O)c1ccccc1NC(=O)CN1CCC(n2nnc3cc(C(F)(F)F)ccc32)CC1 | -11 | 0 | x | 5 | 8 | x | x | x | x
COc1ccc(CNC(=O)c2c(C)oc3c2C(=O)c2ccccc2C3=O)cc1 | 69* | -15 | 31 | -12 | 39 | 40 | 71* | 5 | 43
CCOC(=O)Cn1nc(C)c2ccccc2c1=O | 9 | 4 | 11 | -5 | -7 | -8 | x | x | x
O=C(Cc1cccc(Cl)c1)Nc1ccc(Br)cc1 | 54* | 14 | 1 | -8 | 0 | 2 | 39 | 57* | 48
Cc1cccnc1NC(=O)c1ccc(S(=O)(=O)N2CC(C)OC(C)C2)cc1 (stereo unspecified) | -7 | -32 | -7 | -2 | -12 | -14 | x | x | x
Clc1ccc(-c2nnc(N3CCOCC3)o2)cc1 | 9 | 12 | x | 10 | -24 | -11 | x | x | x
CCCC1CCC(c2ccc(OCC)cc2)=CC1=O (stereo unspecified) | 52* | -38 | x | -1 | 7 | 21 | 62* | 40 | 50
Cc1cccc(CCNS(=O)(=O)c2ccc3c(c2)NC(=O)CS3)c1 | 5 | 14 | x | 22 | -3 | -11 | x | x | x
